Test results taken from ChEMBL document CHEMBL1131069 (J Med Chem, 1998).
Active and inactive are the calls of the source. No cut-off for these calls is given here.

Tests used:
[1] = Neurotoxicity determined at 30 minutes after the administration of compound by rotarod test.(- denotes activity at 300 mg/kg); type: toxicity, organism-based; set-up: dose 300 mg/kg; conditions: mouse, in vivo, 0.5 h
Outline: (§1)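 Male CF-1 mice dosed ip at 30, 100 or 300 mg/kg and tested 30 min or 4 h later on a 1-in. knurled rod turning at 6 rpm. A deficit was failure to stay on the rod for 1 min in each of three trials. Coding: ++ 100, + 300 mg/kg; - means none at 300 mg/kg.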

[2] = Toxicity was determined in rats at a dose of 30 mg/kg after 4 hour (- denotes no activity in administered animals).; type: organism-based; set-up: dose 30 mg/kg; conditions: rat, in vivo
Outline: (§2)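 Male Sprague-Dawley rats given a single oral dose of 30 mg/kg and assessed for toxicity 4 h after dosing, with at least four animals per time point. Score is the fraction of animals affected (+ 0-25%); - means no toxicity.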

Rattus norvegicus [3] = experiment: Anticonvulsant activity was determined in rats at a dose of 30 mg/kg after 4 hour by MES test. (+ denotes activity in 0-25% of administered animals).; type: functional, organism-based; set-up: dose 30 mg/kg
[4] = Apparent IC50 value by [3H]batrachotoxinin-A-20-alpha-benzoate-binding test performed in rat brain synaptosomes; type: subcellular
Outline: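 Rat brain synaptosomes, about 400 µg protein per assay, incubated 2 h at 37 °C, pH 7.4, in choline chloride/HEPES/glucose/KCl medium with 10 nM [³H]batrachotoxinin-A-20α-benzoate and scorpion venom. Stopped with cold-free choline chloride/HEPES/CaCl₂/MgSO₄ washes, filtered on GF/B, bound radioactivity counted. Protein by Bradford. Apparent IC50 from quadruplicate measurements, mean ± SD.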

Rattus norvegicus [5] = experiment: Anticonvulsant activity was determined in rats at a dose of 30 mg/kg after 2 hour by MES test. (+ denotes activity in 0-25% of administered animals).; type: functional, organism-based; set-up: dose 30 mg/kg
Rattus norvegicus [6] = experiment: Anticonvulsant activity was determined in rats at a dose of 30 mg/kg after 1 hour by MES test. (++ denotes activity in 25-50% of administered animals).; type: functional, organism-based; set-up: dose 30 mg/kg
Rattus norvegicus [7] = experiment: Anticonvulsant ED50 activity by MES test in rats dosed orally; type: functional; conditions: po
Outline: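 Male Sprague-Dawley rats (100-150 g) dosed orally. ED50 is the dose protecting 50% of animals against maximal electroshock-induced seizures. […]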

Mus musculus [8] = experiment: Anticonvulsant activity determined at 4 hours after the administration of compound using MES test.(++= signify activity at 100 mg/kg); type: functional, organism-based; set-up: dose 100 mg/kg
Outline: (§3)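 Male CF-1 albino mice (18-25 g) dosed intraperitoneally at 30, 100 or 300 mg/kg. Protection against maximal electroshock-induced seizures was scored 30 min or 4 h after dosing.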

[9] = Neurotoxicity determined at 4 hours after the administration of compound by rotarod test(- denotes activity at 300 mg/kg); type: toxicity, organism-based; set-up: dose 300 mg/kg; conditions: mouse, in vivo; outline: as §1
Mus musculus [10] = experiment: Anticonvulsant activity determined at 4 hours after the administration of compound using MES test.(+ = signify activity at 300 mg/kg); type: functional, organism-based; set-up: dose 300 mg/kg; outline: as §3
Rattus norvegicus [11] = experiment: Anticonvulsant activity was determined in rats at a dose of 30 mg/kg after 4 hour by MES test. (++ denotes activity in 25-50% of administered animals).; type: functional, organism-based; set-up: dose 30 mg/kg
[12] = Neurotoxicity determined at 4 hours after the administration of compound by rotarod test (- denotes activity at 300 mg/kg); type: toxicity, organism-based; set-up: dose 300 mg/kg; conditions: mouse, in vivo; outline: as §1
Mus musculus [13] = experiment: Anticonvulsant activity determined at 30 minutes after the administration of compound using MES test.(++= signify activity at 100 mg/kg); type: functional, organism-based; set-up: dose 100 mg/kg; outline: as §3
[14] = Neurotoxicity determined at 30 minutes after the administration of compound by rotarod test.(+ = signify activity at 300 mg/kg); type: toxicity, organism-based; set-up: dose 300 mg/kg; conditions: mouse, in vivo, 0.5 h; outline: as §1
Rattus norvegicus [15] = experiment: Anticonvulsant activity was determined in rats at a dose of 30 mg/kg after 1 hour by MES test. (+ denotes activity in 0-25% of administered animals).; type: functional, organism-based; set-up: dose 30 mg/kg
Rattus norvegicus [16] = experiment: Toxicity was determined in rats at a dose of 30 mg/kg after 4 hour. (+ denotes activity in 0-25% of administered animals).; type: functional, organism-based; set-up: dose 30 mg/kg; outline: as §2
Mus musculus [17] = experiment: Anticonvulsant activity determined at 30 minutes after the administration of compound using MES test. (++= signify activity at 100 mg/kg); type: functional, organism-based; set-up: dose 100 mg/kg; outline: as §3
Mus musculus [18] = experiment: Anticonvulsant activity determined at 30 minutes after the administration of compound using sc Ptz test. (+++ = activity at 30 mg/kg); type: functional, organism-based; set-up: dose 30 mg/kg
Outline: (§4)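 Male CF-1 mice (18-25 g) dosed ip at 30, 100 or 300 mg/kg. Pentylenetetrazol in 0.9% NaCl was injected sc at 0.01 mL/g. Tests were run 30 min or 4 h after dosing.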

Mus musculus [19] = experiment: Anticonvulsant activity determined at 4 hours after the administration of compound using sc Ptz test. (- denotes activity at 300 mg/kg); type: functional, organism-based; set-up: dose 300 mg/kg; outline: as §4
Rattus norvegicus [20] = experiment: Anticonvulsant activity was determined in rats at a dose of 30 mg/kg after 30 minutes by MES test. (++++ denotes activity in 75-100% of administered animals); type: functional, organism-based; set-up: dose 30 mg/kg
[21] = Neurotoxicity determined at 30 minutes after the administration of compound by rotarod test.(++= signify activity at 100 mg/kg); type: toxicity, organism-based; set-up: dose 100 mg/kg; conditions: mouse, in vivo, 0.5 h; outline: as §1
Rattus norvegicus [22] = experiment: Anticonvulsant activity was determined in rats at a dose of 30 mg/kg after 15 minutes by MES test. (++++ denotes activity in 75-100% of administered animals); type: functional, organism-based; set-up: dose 30 mg/kg
Rattus norvegicus [23] = experiment: Anticonvulsant activity was determined in rats at a dose of 30 mg/kg after 1 hour by MES test. (++++ denotes activity in 75-100% of administered animals); type: functional, organism-based; set-up: dose 30 mg/kg
Rattus norvegicus [24] = experiment: (§5) Toxicity was determined in rats at a dose of 30 mg/kg after 4 hour. (- denotes no activity in administered animals).; type: functional, organism-based; set-up: dose 30 mg/kg; outline: as §2
Rattus norvegicus [25] = experiment: Anticonvulsant activity was determined in rats at a dose of 30 mg/kg after 2 hour by MES test. (++++ denotes activity in 75-100% of administered animals); type: functional, organism-based; set-up: dose 30 mg/kg
Mus musculus [26] = experiment: Anticonvulsant activity determined at 30 minutes after the administration of compound using MES test. (+++ = activity at 30 mg/kg); type: functional, organism-based; set-up: dose 30 mg/kg; outline: as §3
[27] = Neurotoxicity determined at 4 hours after the administration of compound by rotarod test (++= signify activity at 100 mg/kg); type: toxicity, organism-based; set-up: dose 100 mg/kg; conditions: mouse, in vivo; outline: as §1
[28] = Neurotoxicity determined at 4 hours after the administration of compound by rotarod test (+ = signify activity at 300 mg/kg); type: toxicity, organism-based; set-up: dose 300 mg/kg; conditions: mouse, in vivo; outline: as §1
Mus musculus [29] = experiment: Anticonvulsant activity determined at 30 minutes after the administration of compound using MES test. (+ = signify activity at 300 mg/kg); type: functional, organism-based; set-up: dose 300 mg/kg; outline: as §3
[30] = as §5; type: organism-based; set-up: dose 30 mg/kg; conditions: rat, in vivo; outline: as §2
Mus musculus [31] = experiment: Anticonvulsant activity determined at 4 hours after the administration of compound using sc Ptz test.(+ = signify activity at 300 mg/kg); type: functional, organism-based; set-up: dose 300 mg/kg; outline: as §4
[32] = Neurotoxicity determined at 4 hours after the administration of compound by rotarod test(+ = signify activity at 300 mg/kg); type: toxicity, organism-based; set-up: dose 300 mg/kg; conditions: mouse, in vivo; outline: as §1
Rattus norvegicus [33] = experiment: Anticonvulsant activity was determined in rats at a dose of 30 mg/kg after 4 hour by MES test. (++++ denotes activity in 75-100% of administered animals); type: functional, organism-based; set-up: dose 30 mg/kg
[34] = Neurotoxicity determined at 30 minutes after the administration of compound by rotarod test. (+ = signify activity at 300 mg/kg); type: toxicity, organism-based; set-up: dose 300 mg/kg; conditions: mouse, in vivo, 0.5 h; outline: as §1
Mus musculus [35] = experiment: Anticonvulsant activity determined at 4 hours after the administration of compound using MES test. (++= signify activity at 100 mg/kg); type: functional, organism-based; set-up: dose 100 mg/kg; outline: as §3

Cc1cccc(C)c1NC(=O)c1ccc(O)cc1
Activity [1]: activity in 0-25% of administered animals
Activity [2]: activity in 0-25% of administered animals
Activity (Rattus norvegicus [3]): activity in 0-25% of administered animals
IC50 [4]: 350 nM
Activity (Rattus norvegicus [5]): activity in 0-25% of administered animals
Activity (Rattus norvegicus [6]): activity in 0-25% of administered animals
ED50 (Rattus norvegicus [7]): 284 µmol/kg
Activity (Mus musculus [8]): activity in 0-25% of administered animals
Activity [9]: activity in 0-25% of administered animals

Cc1ccc(N)c(C)c1N1C(=O)c2ccccc2C1=O
Activity (Mus musculus [10]): signifies activity at 300 mg/kg

Cc1cccc(C)c1N1C(=O)c2ccc(Cl)cc2C1=O
Activity (Rattus norvegicus [11]): activity in 0-25% of administered animals
IC50 [4]: 47800 nM
Activity (Rattus norvegicus [5]): activity in 0-25% of administered animals
Activity [12]: activity in 0-25% of administered animals
Activity (Mus musculus [13]): activity in 0-25% of administered animals
ED50 (Rattus norvegicus [7]): 354 µmol/kg
Activity (Mus musculus [8]): activity in 0-25% of administered animals
Activity [14]: activity in 0-25% of administered animals

O=C1NC(=O)C(c2ccccc2)(c2ccccc2)N1 [PHENYTOIN]
IC50 [4]: 860 nM
ED50 (Rattus norvegicus [7]): 121 µmol/kg

Cc1cccc(C)c1N1C(=O)c2ccc(O)cc2C1=O
Activity [1]: activity in 0-25% of administered animals
Activity (Rattus norvegicus [15]): activity in 0-25% of administered animals
Activity (Rattus norvegicus [3]): activity in 0-25% of administered animals
IC50 [4]: 1860 nM
Activity (Rattus norvegicus [16]): activity in 0-25% of administered animals
Activity [12]: activity in 0-25% of administered animals
ED50 (Rattus norvegicus [7]): 369 µmol/kg
Activity (Mus musculus [17]): activity in 0-25% of administered animals
Activity (Mus musculus [8]): activity in 0-25% of administered animals

Cc1cccc(C)c1N1C(=O)c2ccc(N)cc2C1=O
Activity (Mus musculus [18]): Active
Activity (Mus musculus [19]): inactive
Activity (Rattus norvegicus [20]): Active
Activity [21]: Active
Activity (Rattus norvegicus [22]): Active
Activity (Rattus norvegicus [23]): Active
Activity (Rattus norvegicus [11]): Weak activity
Activity (Rattus norvegicus [24]): Not toxic
IC50 [4]: 110 nM
Activity (Rattus norvegicus [25]): Active
Activity (Mus musculus [26]): Active
Activity [27]: Active
ED50 (Rattus norvegicus [7]): 25.3 µmol/kg
Activity (Mus musculus [8]): Active

CC1(C)CC(NC(=O)c2ccc([N+](=O)[O-])cc2)CC(C)(C)N1
Activity [28]: signifies activity at 300 mg/kg
Activity (Mus musculus [29]): signifies activity at 300 mg/kg
IC50 [4]: 25800 nM
Activity [30]: signifies activity at 300 mg/kg
ED50 (Rattus norvegicus [7]): > 650 µmol/kg
Activity [14]: signifies activity at 300 mg/kg

Cc1cccc(C)c1N1C(=O)c2ccc([N+](=O)[O-])cc2C1=O
Activity (Mus musculus [31]): Activity at 300 mg/kg
Activity [1]: Activity at 300 mg/kg
Activity (Rattus norvegicus [23]): ++
IC50 [4]: 184000 nM
Activity [32]: Activity at 300 mg/kg
Activity (Rattus norvegicus [33]): ++
ED50 (Rattus norvegicus [7]): 131 µmol/kg
Activity (Mus musculus [17]): Activity at 300 mg/kg
Activity (Mus musculus [8]): Activity at 300 mg/kg

Cc1cccc(C)c1NC(=O)c1ccc(N)cc1 [AMELTOLIDE]
Activity (Rattus norvegicus [22]): ++
Activity [1]: Activity at 300 mg/kg
Activity [30]: Activity at 300 mg/kg
Activity (Rattus norvegicus [33]): ++
ED50 (Rattus norvegicus [7]): 135 µmol/kg
Activity (Mus musculus [8]): Activity at 300 mg/kg
Activity [9]: Activity at 300 mg/kg

Cc1cccc(C)c1NC(=O)c1ccc([N+](=O)[O-])cc1
Activity [34]: Activity at 300 mg/kg
Activity (Mus musculus [35]): Activity at 300 mg/kg
Activity (Rattus norvegicus [22]): ++
IC50 [4]: 250 nM
Activity [12]: Activity at 300 mg/kg
Activity [30]: Activity at 300 mg/kg
ED50 (Rattus norvegicus [7]): 52.3 µmol/kg

Cc1cccc(C)c1N1C(=O)c2ccccc2C1=O
Activity [1]: activity in 0-25% of administered animals
IC50 [4]: 161000 nM
Activity (Rattus norvegicus [5]): activity in 0-25% of administered animals
Activity (Rattus norvegicus [6]): activity in 0-25% of administered animals
Activity (Mus musculus [13]): activity in 0-25% of administered animals
ED50 (Rattus norvegicus [7]): 231 µmol/kg
Activity [9]: activity in 0-25% of administered animals
